Only some compounds are listed: those with a hit (about 3.5% of all), similar ones and a draw of the others.
MrgX1 ag = agonists of human MrgX1 receptor, primary screen, HEK293 cells, Fluo-4 calcium flux | 310,000 compounds, 0.44% hits | Fluo-4 calcium fluorescence, agonist mode; stronger effect = higher value | B-score at 10 µM;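 active = calcium response B-score plate-corrected fluorescence ratio at least 3 library SD, with starting fluorescence B-score inside 5 SD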
Target sequence (Q96LB2 whole entry, looked up): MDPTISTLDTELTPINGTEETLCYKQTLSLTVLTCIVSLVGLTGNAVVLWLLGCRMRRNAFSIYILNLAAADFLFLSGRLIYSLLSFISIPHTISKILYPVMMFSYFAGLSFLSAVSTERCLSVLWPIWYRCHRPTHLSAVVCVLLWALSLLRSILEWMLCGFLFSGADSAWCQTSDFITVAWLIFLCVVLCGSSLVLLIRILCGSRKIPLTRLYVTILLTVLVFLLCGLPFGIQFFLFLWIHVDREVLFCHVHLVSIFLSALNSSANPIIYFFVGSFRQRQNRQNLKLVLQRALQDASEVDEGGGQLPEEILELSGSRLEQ
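times = overnight plating, then 30 min 37 °C plus 30 min room-temperature dye loading | assay system = stable human MrgX1 HEK293 cell line | input = fifteen thousand cells per well | signal = kinetic calcium dye fluorescence, Fluo-4 NW | dosing = compound delivered in addition one of three | read-out = B-scored fluorescence response ratio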
RGS4 block = RGS4 inhibitors, primary screen, cell-based, HEK293 M3R inducible RGS4, calcium flux; Regulator of G-protein signaling 4 (Homo sapiens), P49798; Fluo-4 calcium flux; stronger effect = higher value; triggered by carbachol at its EC20; B-score at 10 µM; 310,000 compounds, 0.45% hits; AID 463165, 2010;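 active = B-score, a plate-corrected calcium signal, over three deviations above library mean, with baseline fluorescence within five deviations of library mean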;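 note: RGS4 expression induced by doxycycline in cells with stable M3 receptor; B-score is computed from the integrated fluorescence ratio over baseline after carbachol; higher B-score means a larger calcium signal and so more RGS4 inhibition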
Target sequence (P49798 whole entry, looked up): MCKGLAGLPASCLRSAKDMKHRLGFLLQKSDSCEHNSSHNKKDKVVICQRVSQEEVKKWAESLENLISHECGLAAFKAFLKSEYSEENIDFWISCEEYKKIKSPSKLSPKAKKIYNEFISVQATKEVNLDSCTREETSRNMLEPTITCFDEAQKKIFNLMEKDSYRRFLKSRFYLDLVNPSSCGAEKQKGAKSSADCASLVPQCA
MrgX1 PAM = positive allosteric modulators of MrgX1, primary screen, HEK293 cells, Fluo-4 calcium flux; Mas-related G-protein coupled receptor member X1 (Homo sapiens), Q96LB2; FDSS; stronger effect = higher value; B-score at 10 µM; 310,000 compounds, 0.63% hits; AID 588675, 2011;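 active = plate-corrected calcium response at least 3 library SD above typical, normal starting fluorescence, not activating the receptor alone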;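 note: compound read alongside a low EC10 to EC30 dose of BAM8-22 agonist; peak minus trough fluorescence over baseline measured at the second addition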
MrgX1 antagonist = antagonists of human MrgX1 receptor, primary screen, HEK293 cells, Fluo-4 calcium flux. BAM8-22 antagonism; stronger effect = lower value. 310,000 compounds, 1.3% hits. Mas-related G-protein coupled receptor member X1 (Homo sapiens), Q96LB2. AID 588676, 2011. B-score at 10 µM;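 active = calcium-response B-score plate-corrected more than 3 library SD below zero, starting fluorescence within 5 deviations, no agonist response on first addition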;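 note: peak minus trough fluorescence over baseline after final BAM8-22 challenge near maximal dose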
RGS4 pot = RGS4 potentiators or activators, primary screen, cell-based, HEK293 M3R inducible RGS4, calcium flux. carbachol calcium flux Fluo4; stronger effect = lower value. AID 463111, 2010. 310,000 compounds, 0.92% hits. B-score at 10 µM;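 active = B-score of the integrated calcium signal more than 4 SD below the library mean, with starting fluorescence not abnormally high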;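 note: negative B-score means reduced calcium response which marks RGS4 activation or potentiation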
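test system = HEK293 cells with stable M3R and inducible RGS4 | schedule = recording 10 s baseline at 1 Hz, 100 s post-agonist | technique = Fluo4-AM (2 µM) calcium-flux fluorescence, kinetic read | measure = Agonist-evoked peak-minus-minimum fluorescence over baseline, integrated ratio, B score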
MrgX1 ant reconf = MrgX1 receptor antagonists, duplicate retest, confirmation, HEK293 cells, Fluo-4 calcium flux | shares compounds with MrgX1 antagonist | BAM8-22 calcium flux; stronger effect = lower value | remaining BAM8-22 calcium response % of control (stronger effect = lower value), % at 10 µM | 2,300 compounds, 19% hits | AID 602420, 2012;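 active = remaining agonist calcium response no higher than 100% minus 3 SD of agonist-only control wells, with starting fluorescence near control levels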;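 note: agonist BAM8-22 given at a near maximal EC90 to ECmax level; peak minus minimum fluorescence divided by baseline after agonist addition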
HEK293 Ca flux = nonspecific calcium signal in parental HEK293, confirmation, counter-screen for MrgX1 antagonist project, parental HEK293 cells, Fluo-4 calcium flux; shares compounds with MrgX1 antagonist; Fluo-4 calcium fluorescence, FDSS; fluorescence ratio F(max-min)/F0 at 10 µM; 4,000 compounds, 2% hits; AID 624111, 2012;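 active = duplicate-averaged calcium fluorescence ratio at least three times the standard deviation of buffer wells, a nonspecific response in parental cells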
HEK293 Ca counter = calcium response in parental HEK293 cells, primary screen, counter-screen for MrgX1 allosteric activator project, cell-based, Fluo-4 calcium flux, duplicate. shares compounds with MrgX1 antagonist. Fluo-4 fluorescence ratio; stronger effect = higher value. 4,000 compounds, 0.4% hits. fluorescence ratio F(max-min)/F0 at 10 µM;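 active = calcium fluorescence ratio, averaged over duplicates, at least 3 SD of the buffer-well ratio, meaning a nonspecific response in receptor-free cells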;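 note: untransfected parental HEK293 lacking MrgX1 used as counterscreen for MrgX1 allosteric activators; fluorescence change taken during the second addition on a kinetic imager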
HEK293 Ca cntr2 = calcium response in parental HEK293 cells, primary screen, counter-screen for MrgX1 agonist project, cell-based, Fluo-4 calcium flux, duplicate, agonist mode. shares compounds with MrgX1 antagonist. Fluo-4 calcium fluorescence (FDSS); stronger effect = higher value. fluorescence ratio F(max-min)/F0 at 10 µM. 4,000 compounds, 8.7% hits;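 active = calcium fluorescence ratio at least three times the spread of buffer wells, meaning a non-specific response in parental cells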
The depositor's hits bear a star; i = inactive; . = not tested or not shown.

SMILES	MrgX1 ag	RGS4 block	MrgX1 PAM	MrgX1 antagonist	RGS4 pot	MrgX1 ant reconf	HEK293 Ca flux	HEK293 Ca counter	HEK293 Ca cntr2
Cn1c(=O)c2c(ncn2CCN(CCO)Cc2ccccc2)n(C)c1=O	i	i	i	-6.66*	i	80.9%*	i	i	i
Cc1ccc(Nc2nc(C(=O)N3CCC(C(=O)N4CCN(C)CC4)CC3)cs2)cc1	i	i	i	-8.25*	i	i	i	i	i
O=C(O)c1c2c(nc3ccccc13)/C(=C/c1ccccc1[N+](=O)[O-])CCC2	i	i	i	i	i	.	.	.	.
CCCn1c(N)c(NCCN2CCOCC2)c(=O)[nH]c1=O	i	i	i	-5.88*	i	i	i	i	i
COc1ccc(SCCc2nnc(-c3ccccc3)o2)cc1	i	i	i	-7.8*	i	i	i	i	i
CCN(CC(=O)Nc1ccc2c(c1)OCCO2)S(=O)(=O)c1ccccc1	i	i	i	i	i	.	.	.	.
Cc1cccc(N2CC(C(=O)NCCC3=CCCCC3)CC2=O)c1C (stereo unspecified)	i	i	i	i	i	.	.	.	.
COc1ccc(CCN2C(=S)N(c3ccccc3)C(=O)C2CC(=O)O)cc1OC (stereo unspecified)	i	i	i	i	i	.	.	.	.
Cc1[nH]c2ccc(C(=O)OC(C)C(=O)NC3(C#N)CCCCC3)cc2c1C (stereo unspecified)	i	i	i	-6.03*	i	i	i	i	i
CC(=O)Nc1ccc(NC(=O)CC(C)n2ccnc2)cc1 (stereo unspecified)	i	i	i	-7*	i	i	i	i	i
COc1ccc(OC)c(N(CC(=O)N2CCCC2)S(=O)(=O)c2ccc(C)cc2)c1	i	i	i	i	i	.	.	.	.
Cn1cc(C(=O)N/N=C/C2=C(N3CCOCC3)C(=C\c3ccccc3)/CC2)ccc1=O	i	i	i	i	i	.	.	.	.
S=C(NCc1cccs1)Nc1cccc(Cl)c1	i	i	i	-5.06*	i	i	i	i	i
Cc1ccc(/C=C2\SC(=S)N(C3CCS(=O)(=O)C3)C2=O)o1 (stereo unspecified)	i	i	i	i	i	.	.	.	.
COc1ccc(C)cc1S(=O)(=O)N(CC(=O)N1CCCC1)c1ccccc1	i	i	i	-5.82*	i	i	i	i	i
CCOc1ccc(OCCN2CCCCC2)cc1	i	i	i	i	i	.	.	.	.
CCCN(CC#CC(O)(c1ccccc1)c1cccnc1)CCC (stereo unspecified)	i	i	i	i	i	.	.	.	.
CCCCc1n[nH]c(=S)n1Cc1ccc(Cl)cc1	i	i	i	-5.69*	i	i	i	i	i
COc1ccccc1N(Cc1cc2cccc(C)c2[nH]c1=O)C(=O)C(C)C	i	i	i	i	i	.	.	.	.

Bioassay records (PubChem BioAssay)
